According to ChEMBL document CHEMBL4261545, “Extraction of antioxidant and antiproliferative ingredients from fruits of Rubus chingii Hu by active tracking guidance” (Medchemcomm, 2017):
In brackets after ≈: the same amount, converted by molar mass. Activity calls are given as the source filed them. The calls are words filed in the database; no cut-off is given here.

Experiments:
A549 [1] = experiment: Cytotoxicity against human A549 cells after 24 hrs by MTT assay; assay type: functional, cell-based
How it was run: (§1)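 Cells grown in DMEM with 10% heat-inactivated FBS, penicillin and streptomycin at 37 °C, 5% CO2. Seeded 5×10^4 cells per well and treated 24 h after seeding. Samples dissolved in DMSO and diluted in medium, final DMSO under 0.1% (v/v). After 24 h exposure, MTT (0.5 mg mL-1) was added for 4 h at 37 °C and absorbance read at 490 nm. Inhibition % = (1 − ODsample/ODcontrol)×100, run in triplicate.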

MCF7 [2] = experiment: Cytotoxicity against human MCF7 cells after 24 hrs by MTT assay; assay type: functional, cell-based; how it was run: as §1
Bel-7402 [3] = experiment: Cytotoxicity against human Bel7402 cells after 24 hrs by MTT assay; assay type: functional, cell-based; how it was run: as §1
HepG2 [4] = experiment: Cytotoxicity against human HepG2 cells after 24 hrs by MTT assay; assay type: functional, cell-based; how it was run: as §1
MCF7 [5] = experiment: Cytotoxicity against human MCF7 cells assessed as inhibition of cell proliferation at 100 ug/ml after 24 hrs by MTT assay relative to control; assay type: functional
How it was run: (§2)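 Cells (from the CAS cell bank) were grown in DMEM with 10% heat-inactivated FBS, penicillin and streptomycin at 37 °C under 5% CO2. They were seeded at 5×10^4 cells/well and treated 24 h later. Samples were dissolved in DMSO and diluted in medium (final DMSO <0.1%) for 24 h. MTT (0.5 mg/mL) was added for 4 h at 37 °C and A490 read. Inhibition = (1 − OD sample/OD control)×100, in triplicate.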

A549 [6] = experiment: Cytotoxicity against human A549 cells assessed as inhibition of cell proliferation at 100 ug/ml after 24 hrs by MTT assay relative to control; assay type: functional; how it was run: as §2
Bel-7402 [7] = experiment: Cytotoxicity against human Bel7402 cells assessed as inhibition of cell proliferation at 100 ug/ml after 24 hrs by MTT assay relative to control; assay type: functional; details: for inhibition at 100 µg/mL: Bel-7402, 24 h; how it was run: as §1
HepG2 [8] = experiment: Cytotoxicity against human HepG2 cells assessed as inhibition of cell proliferation at 100 ug/ml after 24 hrs by MTT assay relative to control; assay type: functional; how it was run: as §2
MCF7 [9] = experiment: Induction of morphological changes in human MCF7 cells after 24 hrs by phase contrast microscopic method; assay type: functional, cell-based
How it was run: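 MCF-7 cells were kept in DMEM with 10% heat-inactivated FBS at 37 °C, 5% CO2, exposed to compound for 24 h, then examined for morphological changes by phase-contrast microscopy.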

Compound | Activity (A549 [1]) | Activity (MCF7 [2]) | Activity (Bel-7402 [3]) | Activity (HepG2 [4]) | inhibition (MCF7 [5]) | inhibition (A549 [6]) | inhibition (Bel-7402 [7]) | inhibition (HepG2 [8]) | inhibition at 100 µg/mL (Bel-7402 [7]) | IC50 (A549 [1]; A549, 24 h) | inhibition at 100 µg/mL (MCF7 [5]; MCF7, 24 h) | Activity (MCF7 [9]) | inhibition at 100 µg/mL (A549 [6]; A549, 24 h) | IC50 (MCF7 [2]; MCF7, 24 h) | inhibition at 100 µg/mL (HepG2 [8]; HepG2, 24 h) | IC50 (Bel-7402 [3]; Bel-7402, 24 h) | IC50 (HepG2 [4]; HepG2, 24 h)
CC[C@H](CC[C@@H](C)[C@H]1CC[C@H]2[C@@H]3CC=C4C[C@@H](O[C@@H]5O[C@H](CO)[C@@H](O)[C@H](O)[C@H]5O)CC[C@]4(C)[C@H]3CC[C@]12C)C(C)C | Dose-dependent effect | Dose-dependent effect | Dose-dependent effect | Dose-dependent effect |  |  |  |  |  |  |  |  |  |  |  |  | 
C[C@@]12CCC[C@@](C)(C(=O)O)[C@H]1CC[C@@]13C[C@@H](CC[C@H]12)[C@](O)(CO)C3 | Dose-dependent effect | Dose-dependent effect | Dose-dependent effect | Dose-dependent effect |  |  |  |  |  |  |  |  |  |  |  |  | 
O=c1[nH]cc(F)c(=O)[nH]1 |  |  |  |  | Active | Active | Active | Active |  |  |  |  |  |  |  |  | 
CC1(C)CC[C@]2(C(=O)O)CC[C@]3(C)C(=CC[C@@H]4[C@@]5(C)CC[C@H](O)C(C)(C)[C@@H]5CC[C@]43C)[C@@H]2C1 [OLEANOLIC_ACID] | Dose-dependent effect | Dose-dependent effect | Dose-dependent effect | Dose-dependent effect |  |  |  |  | 55.2% |  |  |  |  |  |  |  | 
C[C@@H]1CC[C@]2(C(=O)O)CC[C@]3(C)C(=CC[C@@H]4[C@@]5(C)C[C@@H](O)[C@H](O)C(C)(C)[C@@H]5CC[C@]43C)[C@@H]2[C@]1(C)O [TOMENTIC ACID] | Dose-dependent effect | Dose-dependent effect | Dose-dependent effect | Dose-dependent effect |  |  |  |  | 80.2% | 62.4 µg/mL (≈ 128 µM) | 91.8% | Active | 72.4% | 24.2 µg/mL (≈ 49.6 µM) | 82.8% | 54.2 µg/mL (≈ 111 µM) | 40.6 µg/mL (≈ 83 µM)
